Screening results from PubChem.
Many of the other results were omitted from the sample, so hits are more common in it than they were.
Mdm2 ligase inh = blocks human Mdm2 ubiquitin ligase activity | Q00987 | cell-based MDM2 ubiquitination luciferase reporter, 2 h; 0 = plate control, 100 = twice control, blank-subtracted | signal enhancement, % at 5 µM | actives 0.11% (n = 210,000) | AID 1230;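 active = signal enhancement of 30% or more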;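 note: luminescence tracks abundance of the self-degrading MDM2-luciferase fusion protein; higher signal means inhibition of MDM2 E3 ligase activity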
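test system = mammalian cells stably expressing self-ubiquitinating, self-degrading MDM2 E3–luciferase fusion | quantity = 2000 cells/well | incubation = cell settling 4 h, compound treatment 2 h, both 37 °C | signal = luminescence with SteadyLite reagent, 15 min at room temperature | evaluation = % enhancement relative to plate controls after blank subtraction | benchmarks = plate controls and plate blanks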
S1P3 antagonist = blocks the human S1P3 receptor. CHO S1P3 NFAT-BLA reporter, FRET fluorescence, antagonist mode. inhibition, % at 4.98 µM. actives 0.27% (n = 170,000);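 active = inhibition above the plate cutoff, the mean inhibition of test wells on that plate plus 3 SD, cut at about 28% in these data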;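 note: cells challenged with S1P at its EC80 of 0.8 µM; blue over green emission ratio from cleaved BLA substrate after 4 h stimulation; 0% = S1P-stimulated wells and 100% = unstimulated DMSO-only wells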
S1P4 ag = human S1P4 receptor agonism; actives 0.35% (n = 220,000); S1P4-expressing cell line, agonist reporter assay; AID 1509; activation, % at 4.98 µM; in the data active = activation above about 11%;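 note: 0% = DMSO vehicle and 100% = reference agonist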
Target sequence (O95977 whole entry, looked up): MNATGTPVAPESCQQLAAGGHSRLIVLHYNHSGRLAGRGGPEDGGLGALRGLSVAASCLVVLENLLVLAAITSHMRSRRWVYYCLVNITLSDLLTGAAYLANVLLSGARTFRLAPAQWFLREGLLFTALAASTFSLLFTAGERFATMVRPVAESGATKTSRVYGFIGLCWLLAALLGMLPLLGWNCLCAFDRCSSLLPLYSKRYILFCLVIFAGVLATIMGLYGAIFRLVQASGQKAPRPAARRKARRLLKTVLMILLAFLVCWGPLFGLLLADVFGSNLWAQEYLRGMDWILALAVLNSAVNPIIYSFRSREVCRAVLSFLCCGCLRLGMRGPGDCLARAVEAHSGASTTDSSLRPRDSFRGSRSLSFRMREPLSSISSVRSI
S1P4 antag = antagonists of human S1P4 receptor; O95977; S1P4-expressing cells, antagonist mode, reporter read-out; inhibition, % at 4.98 µM; actives 0.26% (n = 220,000); in the data active = inhibition above about 29%;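 note: 0% = wells stimulated with agonist and 100% = vehicle wells without agonist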
Lmaj promast = reduces viability of Leishmania major promastigotes | resazurin fluorescence viability | inhibition, % at 10 µM | actives 9% (n = 200,000) | AID 1063; in the data active = inhibition above about 50%;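 note: promastigotes grown with compound for 44 hours at 28 °C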
An asterisk follows results filed as active; . = no result given.

SMILES	Mdm2 ligase inh	S1P3 antagonist	S1P4 ag	S1P4 antag	Lmaj promast
C/C(=N\NC(=O)c1ccc(NS(=O)(=O)c2cccs2)cc1)c1ccc2c(c1)OCO2	4.0	-18.5	1.3	8.5	73.6*
O=C(NC(=S)NNS(=O)(=O)c1ccc(Cl)cc1)c1cccnc1	.	11.9	0.6	-7.8	-5.1
O=C1[C@@H]2Cc3c([nH]c4ccccc34)[C@@H](c3ccccc3)N2C(=O)[C@@H]2Cc3c([nH]c4ccccc34)[C@@H](c3ccccc3)N12	.	-28.3	0.1	12.4	75.7*
O=C(CN1CCN(S(=O)(=O)c2ccc3ccccc3c2)CC1)Nc1ccc2c(c1)CCC2	-8.2	-1.1	-0.5	-7.8	89.2*
O=C1c2[nH]nc(-c3ccccc3O)c2C(c2ccc(F)cc2)N1Cc1ccco1 (stereo not given)	-20.4	-9.0	2.3	-9.4	94.4*
COc1ccc2c(c1)CC/C(=C/c1ccncc1)C2=O	7.9	-1.9	0.0	-6.6	74.9*
COC(CN(C(=O)CCl)C(C(=O)NC1CCCC(C)C1C)c1ccc(C)cc1)OC (stereo not given)	-13.4	-12.4	1.0	-2.5	99.6*
C=CCc1ccccc1OCC(O)CN(CC)CC (stereo not given)	-7.2	.	1.0	-12.9	16.7
c1ccc(-n2c(-c3cccs3)nc3nc4ccccc4nc32)cc1	-10.1	-6.8	0.9	-18.3	-1.0
Cc1ccc2nc(-c3ccncc3)c(NC3CCCCC3)n2c1	4.7	-2.1	2.4	-1.7	65.4*
Cc1nn(-c2ccccc2)nc1C(=O)Oc1cc(C(F)(F)F)nn1-c1ccccc1	-21.7	-6.2	-0.5	1.2	.
O=C(c1ccc(=O)oc1)N1CCCc2ccccc21	-9.1	0.4	0.8	-4.5	-3.7
CC1CC(C)CN(CC(C)(C)NS(=O)(=O)c2ccc(Cl)cc2)C1 (stereo not given)	-5.3	.	-1.5	18.3	95.2*
CCCSc1sc(C(=O)OC)c(-c2cccs2)c1C#N	-14.9	2.5	-0.6	-8.3	.
COCC(=O)NC1(c2nnnn2CCOC(=O)Nc2ccc(Cl)cc2)CCCCC1	-4.6	-5.3	0.3	-12.6	-3.0
CC1Cc2ccccc2N1C(=O)CO/N=C/c1ccc(OC(F)F)cc1 (stereo not given)	0.3	-1.7	-0.4	-12.4	-8.5
CCOC(=O)c1cc(-c2ccc(C)cc2)n(CCC(=O)N2CCN(c3ccccn3)CC2)c1C	9.4	-3.0	0.2	-0.9	89.5*
O=S(=O)(NC1=NCCC1)c1cccc(NS(=O)(=O)c2ccc(OC(F)(F)F)cc2)c1	-1.9	-22.0	0.1	-18.6	53.8*
COc1ccccc1NS(=O)(=O)c1ccc(N/N=C/C=C/c2ccccc2[N+](=O)[O-])c([N+](=O)[O-])c1	-9.7	-5.3	-1.4	-10.1	50.0*
CCN1CCN(C(=S)Nc2ccc3nc(N4CCN(C)CC4)cc(C)c3c2)CC1	5.4	-0.7	2.2	-25.2	67.1*
CCN(CC(=O)NC1CCS(=O)(=O)C1)S(=O)(=O)c1ccc(C)cc1C (stereo not given)	-6.9	0.6	1.1	-0.5	-3.6
CCOC(=O)C1CCN(CC(O)COc2ccc(C(C)(C)CC)cc2)CC1 (stereo not given)	-3.8	.	-0.6	-5.0	96.9*
Cc1ccccc1NC(=O)COc1ccc(Br)cc1CNCCCO	-12.0	5.5	1.1	-1.9	-0.5
COc1ccc(NS(=O)(=O)c2ccc(NC(C)=O)cc2)c(OC)c1	-7.9	-7.6	3.5	-1.5	-7.6
Cc1[nH]n(-c2ccccc2)c(=O)c1/C=N/NC(=O)C(C)C	-0.9	-28.7	0.3	2.5	-0.8
SMILES	Mdm2 ligase inh	S1P3 antagonist	S1P4 ag	S1P4 antag	Lmaj promast
CC1CCCC(n2c(=S)[nH]c3ccccc3c2=O)C1C (stereo not given)	8.2	.	0.2	0.8	21.8
Nc1c(C(=O)NCCc2ccc(Cl)cc2)sc2ccc(S(=O)(=O)N3CCCCC3)cc12	-17.0	-10.9	-2.1	-12.4	82.6*
CC(=O)Nc1nc(SCC(=O)Nc2nnc(C)s2)[nH]c(=O)c1NC(=O)c1cccs1	-81.4	-14.9	0.7	-0.5	-3.4
Cc1cc(C)nc(/N=C(\N)Nc2ccc(OCc3ccccc3)cc2)n1	-30.1	15.2	0.4	16.5	100.2*
CCN1CCN(C(=O)c2ccccc2N(Cc2ccccc2)S(C)(=O)=O)CC1	4.1	19.0	3.4	-24.1	-5.9
COc1ccc(C2c3ccc(O)cc3Oc3ncn(Cc4ccco4)c(=N)c32)cc1 (stereo not given)	-9.2	6.0	-1.5	14.6	.
Cc1ccnc(N/C=C(/NC(=O)c2ccccc2)C(=O)N/N=C\c2ccc(Cl)cc2)n1	.	-7.3	-1.6	-13.6	.
C=COC(=O)c1sc2nc(C)cc(C)c2c1N	-16.8	-13.9	1.6	-12.6	.
Cc1ccc(NC(=O)CSc2nnc([C@H](C)NC(=O)OC(C)(C)C)o2)c(C)c1	-5.4	-0.3	-2.0	-11.1	.
CCOc1ccc(NS(=O)(=O)c2ccc(NC(=S)NC(=O)CC(C)C)cc2)cc1	-19.8	.	0.2	19.6	98.2*
O=C(O)CCC(=O)N1CCN(c2ccccn2)CC1	-4.2	-9.4	2.3	-11.2	-1.4
CN1CCN(CCCNC(=O)c2ccc(/C=C3/Sc4ccccc4N(Cc4cccc(Cl)c4)C3=O)cc2)CC1	4.9	2.8	1.5	-8.8	99.9*
Cc1nn(-c2ccccc2)c2sc(C(=O)N(CC(=O)NC(C)(C)C)Cc3ccco3)cc12	-11.2	20.3	1.0	-14.2	59.8*
Nc1nc(-c2cccnc2)nn1C(=O)c1ccc(F)cc1	-8.7	-12.0	1.5	-18.4	-4.2
O=C(CSCCO)Nc1cccc([N+](=O)[O-])c1	-6.1	-5.8	-0.6	-9.5	64.8*
Cc1ccc(CCNc2ccccc2C)cn1	-0.6	.	0.8	-7.4	4.1
COc1ccc(C(C(=O)NC2CCCCC2)N(C(=O)CCl)c2ccc(Cl)cc2)cc1 (stereo not given)	4.1	-7.9	1.1	-15.7	100.3*
Cc1c(Cl)c(=O)oc2cc(OCC(=O)NCc3cccs3)ccc12	-3.8	-0.7	-0.4	-23.9	62.3*
CCCc1[nH][nH]c(=O)c1C(c1cccc(Cl)c1)C(C#N)C#N (stereo not given)	5.1	.	-1.9	-5.4	14.8
CCCn1c(SCC(=O)c2cc(C)c(C)cc2C)n[nH]c1=O	0.7	.	-1.2	7.5	-3.3
Cc1ccn2cc(-c3cccc(NC(=O)C(C)C)c3)nc2c1	-14.5	15.4	-1.4	-6.1	7.1
Cc1ccccc1OCCn1cc(C(=S)N2CCCC2)c2ccccc21	.	.	-0.5	-12.9	13.9
NC(=O)C(=CNc1nc(-c2ccc(Cl)c(Cl)c2)cs1)C(N)=O	-4.0	-6.5	-0.9	-29.1	.
Cc1cc(C)c2oc(-c3ccc(C)c(NC(=S)NC(=O)c4cccs4)c3)nc2c1	-15.7	.	0.2	3.0	4.5
CCCN(CCC)C(=O)c1cc([N+](=O)[O-])cc2c1-c1ccc([N+](=O)[O-])cc1C2=C(C#N)C#N	6.5	-3.8	0.0	9.3	.
